logD, Ki and Hill coefficient data for ten compounds are collected here from ChEMBL document CHEMBL1123350, “Synthesis and beta-adrenergic receptor blocking potency of 1-(substituted amino)-3-(4-indolyloxy)propan-2-ols” (J Med Chem, 1986).

For orientation: logD means lipophilicity at a set pH, counting ionised and neutral species. One may read the Ki as the dissociation constant of the complex between target and ligand, obtained from inhibition or displacement. Low readings indicate higher affinity, high ones lower affinity. As a reminder, the Hill coefficient is a measure of the steepness of the concentration-response curve.

A short description of series [1]: Distribution coefficient value of the compound. Type of series: physicochemical. The settings on record: octanol/water. An outline of the steps:
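Shake-flask partition between 0.1 M potassium phosphate pH 7.4 and 1-octanol, each phase presaturated with the other. Compound at 0.1–1.0 mg/mL in buffer, shaken 30 min, left 10 min, spun 600g 10 min at room temperature. Aqueous-phase absorbance read before and after partition at a per-compound wavelength. D = (Aorig−Aextr)/(Aextr·f), with f the octanol:buffer volume ratio. Run twice.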

Series [2] can be described thus: In vitro for binding affinity against beta adrenergic receptor in rat cerebellum. Format: tissue-based. An outline of the steps: (§1)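 Male Sprague–Dawley rat cortex or cerebellum membranes, washed in HEPES–EDTA pH 7.5 and resuspended in NaCl–Tris–MgCl2 pH 7.5. Bound ligand collected by filtration and gamma-counted; isoproterenol 25 μM defines nonspecific binding. IC50 and Hill n by nonlinear regression; Ki by Cheng–Prusoff for the eutomer. Run at least twice.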

The nature of series [3]: In vitro for binding affinity against beta adrenergic receptor in rat cortex. An outline of the steps: as §1
For series [4], the species on record is Rattus norvegicus. The experiment in a line: Hill coefficient value assayed against rat beta adrenergic receptor. An outline of the steps:
as §1

The structures appear in SMILES notation.

Compound `Nc1ccc(CCNCC(O)COc2cccc3[nH]ccc23)cc1` (stereo not given) yielded a log distribution coefficient (logD) in series [1] of 0.3. Further, the Ki was 22 nM in series [2] and 25 nM in series [3]. The Hill coefficient in series [4] is > 0.9.
For `OC(CNCCc1ccc(F)cc1)COc1cccc2[nH]ccc12` (stereo not given), in series [1], the logD was determined as 2. Besides, the Ki in series [2] came to 4 nM; in series [3] it was 5 nM. For the same compound, the Hill coefficient in series [4] is > 0.9.
On to `O=[N+]([O-])c1ccc(CCNCC(O)COc2cccc3[nH]ccc23)cc1` (stereo not given), for which the logD in series [1] is 1.5. In addition, the Ki came to 8 nM in series [2] and 5 nM in series [3]. Also, in series [4], the Hill coefficient is > 0.9.
Take `OC(CNCCc1ccc(Cl)c(Cl)c1)COc1cccc2[nH]ccc12` (stereo not given): in series [1], the pH-dependent lipophilicity (logD) was 2.5. Further, the figures for the Ki in series [2] and in series [3] were 11 nM and 6 nM, respectively. Besides, the Hill coefficient in series [4] is > 0.9.
For the compound `CC(C)(CO)NCC(O)COc1cccc2[nH]ccc12` (stereo not given), in series [1], the logD was -0.6. The Ki in series [2] and in series [3] was 2 nM throughout. Besides, the Hill coefficient in series [4] was > 0.9.
Regarding `OC(CNCc1ccc(F)cc1)COc1cccc2[nH]ccc12` (stereo not given), the log distribution coefficient (logD) in series [1] was 1.9. The Ki came to 80 nM in series [2] and 125 nM in series [3]. For the same compound, the Hill coefficient in series [4] was > 0.9.
On to `OC(CNCc1ccccc1F)COc1cccc2[nH]ccc12` (stereo not given), for which the logD in series [1] amounted to 2. For the same compound, the inhibitory constant (Ki) in series [2] came out at 45 nM; in series [3] it was 60 nM. Besides, in series [4], the Hill coefficient is > 0.9.
The like results for `OC(CNCCc1ccccc1)COc1cccc2[nH]ccc12` (stereo not given) were, in that order, 1.7, 4 nM, 5 nM and > 0.9.
Turning to `CC(C)NCC(O)COc1cccc2[nH]ccc12` (stereo not given) [PINDOLOL], in series [1], the logD was -0.3. In addition, the inhibitory constant (Ki) in series [2] and in series [3] was 1 nM in each case. Also, the Hill coefficient in series [4] was > 0.9.
For the compound `COc1ccc(CCNCC(O)COc2cccc3[nH]ccc23)cc1OC` (stereo not given), the logD in series [1] was determined as 1.1. Also, the values for the Ki in series [2] and in series [3] were 7 nM and 3 nM, respectively. Besides, the Hill coefficient in series [4] is > 0.9.
